The test system of assay [1] is Human immunodeficiency virus 1. In words: Antiviral activity against HIV1 HXB2 harboring 190A mutant reverse transcriptase infected in human MT4 cells after 5 days by MTT assay. The class given is functional, organism-based. The conditions noted are these: Human immunodeficiency virus 1, HXB2, MT4, 120 h. The essentials:
(§1)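 Mutant viruses were made by recombining the mutant PR-RT sequence into a PR-RT-deleted HIV-1 HXB2 proviral clone. MT4 cells were grown in RPMI 1640 with 10% FCS and antibiotics. Virus at 200 CCID50/well and 30000 cells/well were incubated with varied compound concentrations for 5 days at 37 °C, 5% CO2. MTT viability gave IC50, the concentration giving 50% infection versus the drug-free control.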

A short description of assay [2]: Selectivity index, ratio of CC50 for human MT4 cells to IC50 for HIV-1 LAI harboring wild type reverse transcriptase infected in human MT4 cells. The class given is functional. The essentials: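 Cytotoxicity was measured in mock-infected MT4 cultures (30000 cells/well) given the same compound concentration range, run in parallel with the infected cultures for 5 days at 37 °C, 5% CO2, with MTT viability. CC50 was the concentration reducing viability by 50% versus the drug-free control. SI was CC50 divided by IC50 against HIV-1 LAI.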

The subject of assay [3] is Human immunodeficiency virus 1. In words: Antiviral activity against HIV1 HXB2 harboring 100I mutant reverse transcriptase infected in human MT4 cells after 5 days by MTT assay. In kind it is functional, organism-based. The conditions noted are these: Human immunodeficiency virus 1, HXB2, MT4, 120 h. The method in brief:
as §1

In assay [4] the test system is Human immunodeficiency virus 1. The experiment in a line: Antiviral activity against HIV1 HXB2 harboring 190S mutant reverse transcriptase infected in human MT4 cells after 5 days by MTT assay. In kind it is functional, organism-based. As to conditions: Human immunodeficiency virus 1, HXB2, MT4, 120 h. The essentials: as §1
Assay [5] relates to Human immunodeficiency virus 1. The experiment in a line: Antiviral activity against HIV1 HXB2 harboring 101E mutant reverse transcriptase infected in human MT4 cells after 5 days by MTT assay. In kind it is functional, organism-based. The conditions noted are these: Human immunodeficiency virus 1, HXB2, MT4, 120 h. The essentials:
as §1

The subject of assay [6] is Human immunodeficiency virus 1. The experiment in a line: Antiviral activity against HIV1 HXB2 harboring 179E mutant reverse transcriptase infected in human MT4 cells after 5 days by MTT assay. In kind it is functional, organism-based. As to conditions: Human immunodeficiency virus 1, HXB2, MT4, 120 h. The essentials: as §1
Assay [7] relates to Human immunodeficiency virus 1. In words: Antiviral activity against HIV1 HXB2 harboring 227C mutant reverse transcriptase infected in human MT4 cells after 5 days by MTT assay. The class given is functional, organism-based. The conditions noted are these: Human immunodeficiency virus 1, HXB2, MT4, 120 h. The essentials:
as §1

Assay [8] has as its system Human immunodeficiency virus 1. In words: Antiviral activity against HIV1 HXB2 harboring K103N mutant reverse transcriptase infected in human MT4 cells after 5 days by MTT assay. In kind it is functional, organism-based. As to conditions: Human immunodeficiency virus 1, HXB2, MT4, 120 h. The essentials:
as §1

Assay [9] deals with Human immunodeficiency virus 1. The experiment in a line: Antiviral activity against HIV1 HXB2 harboring Y181C mutant reverse transcriptase infected in human MT4 cells after 5 days by MTT assay. The class given is functional, organism-based. The conditions noted are these: Human immunodeficiency virus 1, HXB2, MT4, 120 h. The method in brief: as §1
For assay [10], the system named is Human immunodeficiency virus 1. In words: Antiviral activity against HIV1 HXB2 harboring 101E and K103N mutant reverse transcriptase infected in human MT4 cells after 5 days by MTT assay. In kind it is functional, organism-based. As to conditions: Human immunodeficiency virus 1, HXB2, MT4, 120 h. The essentials:
as §1

Assay [11] concerns Human immunodeficiency virus 1. In words: Antiviral activity against HIV1 HXB2 harboring 227L and 106A mutant reverse transcriptase infected in human MT4 cells after 5 days by MTT assay. The class given is functional, organism-based. As to conditions: Human immunodeficiency virus 1, HXB2, MT4, 120 h. The essentials: as §1
The subject of assay [12] is Human immunodeficiency virus 1. In words: Antiviral activity against HIV1 HXB2 harboring K103N and Y181C mutant reverse transcriptase infected in human MT4 cells after 5 days by MTT assay. In kind it is functional, organism-based. As to conditions: Human immunodeficiency virus 1, HXB2, MT4, 120 h. The method in brief: as §1
For assay [13], the system named is Human immunodeficiency virus 1. In words: Antiviral activity against HIV1 HXB2 harboring 100I and K103N mutant reverse transcriptase infected in human MT4 cells after 5 days by MTT assay. As to conditions: Human immunodeficiency virus 1, HXB2, MT4, 120 h. The class given is functional, organism-based. The method in brief: as §1
Assay [14] concerns Human immunodeficiency virus 1. In words: Antiviral activity against HIV1 HXB2 harboring Y188L mutant reverse transcriptase infected in human MT4 cells after 5 days by MTT assay. The class given is functional, organism-based. The conditions noted are these: Human immunodeficiency virus 1, HXB2, MT4, 120 h. The essentials: as §1
In assay [15] the test system is Human immunodeficiency virus 1. In words: Antiviral activity against HIV1 HXB2 harboring 138K mutant reverse transcriptase infected in human MT4 cells after 5 days by MTT assay. The class given is functional, organism-based. The conditions noted are these: Human immunodeficiency virus 1, HXB2, MT4, 120 h. The method in brief:
as §1

The subject of assay [16] is Human immunodeficiency virus 1. In words: Antiviral activity against HIV-1 LAI harboring wild type reverse transcriptase infected in human MT4 cells after 5 days by MTT assay. The class given is functional, organism-based. As to conditions: Human immunodeficiency virus 1, LAI, MT4, 120 h. The method in brief: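 MT4 cells were kept in RPMI 1640 with 10% fetal calf serum and antibiotics at 37 °C, 5% CO2. A range of compound concentrations was incubated with HIV-1 LAI at 200 CCID50/well and 30000 MT4 cells/well for 5 days at 37 °C. Cell viability was read by MTT, and IC50 was the concentration giving 50% infection versus the drug-free control.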

Assay [17] deals with Human immunodeficiency virus 1. The experiment in a line: Antiviral activity against HIV1 HXB2 harboring 106A mutant reverse transcriptase infected in human MT4 cells after 5 days by MTT assay. In kind it is functional, organism-based. As to conditions: Human immunodeficiency virus 1, HXB2, MT4, 120 h. The method in brief:
as §1

Assay [18] deals with Human immunodeficiency virus 1. In words: Ratio of compound IC50 to efavirenz IC50 for HIV1 HXB2 harboring Y181C mutant reverse transcriptase infected in human MT4 cells. In kind it is functional.
Assay [19] has as its system Human immunodeficiency virus 1. In words: Ratio of efavirenz IC50 to compound IC50 for HIV1 HXB2 harboring Y188L mutant reverse transcriptase infected in human MT4 cells. In kind it is functional.
Assay [20] has as its system Human immunodeficiency virus 1. The experiment in a line: Ratio of efavirenz IC50 to compound IC50 for HIV1 HXB2 harboring K103N mutant reverse transcriptase infected in human MT4 cells. In kind it is functional.
For assay [21], the system named is Human immunodeficiency virus 1. The experiment in a line: Ratio of efavirenz IC50 to compound IC50 for HIV1 HXB2 harboring 100I and K103N mutant reverse transcriptase infected in human MT4 cells. In kind it is functional.

SMILES strings stand for the structures. Bounds are passed on as bounds.

Regarding `CCSCc1c(C)[nH]c(=O)c(I)c1Oc1cc(C)cc(C)c1`, the IC50 in [1] came out at 19.9 nM; in [3] it was 7.94 nM; in [4] it was 10 nM; in assay [5] it was 19.9 nM; in assay [6] it was 10 nM; in assay [7] it was 199 nM. The IC50 in assay [8] is 6.3 nM; in assay [9] it was 6.3 nM; in assay [10] it was 19.9 nM; in [11], 125 nM; in assay [12], 19.9 nM; in [13], 15.8 nM. The IC50 came out at 31.6 nM in assay [14], 25.1 nM in assay [15], 1.25 nM in assay [16] and 7.94 nM in assay [17]. Besides, in [2], the “Ratio CC50/IC50” value was over 79433.

Turning to `Cc1cc(C)cc(Sc2c(Cn3ncnn3)c(C)[nH]c(=O)c2I)c1`, the IC50 in assay [1] was 1 nM; in [3], 1.25 nM; in assay [4] it was 0.3 nM; in assay [5] it was 3.3 nM; in assay [6] it was 0.8 nM; in assay [7], 50.1 nM. Further, the IC50 in [8] is 1.25 nM; in [9] it was 10 nM; in assay [10], 5 nM; in assay [11] it was 50.1 nM; in assay [12] it was 32.9 nM; in [13] it was 3.98 nM. The half-maximal inhibitory concentration (IC50) was found to be 31.6 nM in [14], 2.6 nM in assay [15], 0.63 nM in assay [16] and 0.6 nM in assay [17]. The “Ratio CC50/IC50” value in [2] was over 158489.

On to `CCc1c(C)[nH]c(=O)c(I)c1Oc1cc(C)cc(C)c1`, for which the “Ratio IC50” value stood at 10 in [18], 3 in assay [19] and 10 in [20]. Besides, the “Ratio CC50/IC50” value in [2] worked out at 9000. Further, the IC50 in assay [3] was determined as 6.31 nM; in [4], 1.99 nM; in assay [5] it was 6.31 nM; in [6], 1.99 nM; in assay [7] it was 63.1 nM; in [10], 15.8 nM. Further, the figures for the IC50 in [11], in [15] and in [17] were 398 nM, 3.98 nM and 5.01 nM, respectively.

Regarding `Cc1cc(C)cc(Oc2c(Cn3cnnn3)c(C)[nH]c(=O)c2I)c1`, the IC50 is 3.7 nM in [1]; 4 nM in [3]; 0.4 nM in assay [4]; 4 nM in assay [5]; 1.4 nM in assay [6]; 2.6 nM in assay [7]. Further, the IC50 in [8] is 1.4 nM; in [9], 5.9 nM; in [10] it was 4.6 nM; in assay [11], 3.8 nM; in assay [12] it was 17.4 nM; in assay [13] it was 4.7 nM. Also, the IC50 in assay [14] was 10.3 nM; in [15], 3.9 nM; in assay [16], 0.79 nM; in assay [17] it was 2 nM. The “Ratio CC50/IC50” value in assay [2] is reported as over 100000.

For the compound `CCc1c(C)[nH]c(=O)c(N(C)C)c1C(=O)c1cc(C)cc(C)c1`, the IC50 in assay [1] is 12.6 nM; in assay [3] it was 6.31 nM; in assay [4] it was 3.98 nM; in [5] it was 7.94 nM; in assay [6], 2.51 nM; in [7], 631 nM. The IC50 in [8] came to 10 nM; in assay [9], 63.1 nM; in [10], 12.6 nM; in assay [11] it was 398 nM; in assay [12], 158 nM; in assay [13], 39.8 nM. The IC50 came to 158 nM in assay [14], 6.31 nM in [15], 3.98 nM in assay [16] and 6.31 nM in assay [17]. The “Ratio CC50/IC50” value in [2] was 2512.

For the compound `Cc1cc(C)cc(Oc2c(CSCc3ccco3)c(C)[nH]c(=O)c2I)c1`, the IC50 turned out to be 3.16 nM in assay [1]; 6.31 nM in assay [3]; 1.25 nM in assay [4]; 6.31 nM in assay [5]; 1 nM in assay [6]; 39.8 nM in assay [7]. The IC50 in [8] was 1 nM; in assay [9], 5 nM; in assay [10], 3.98 nM; in assay [11] it was 125 nM; in assay [12], 5.01 nM; in assay [13], 31.6 nM. The IC50 in assay [14] amounted to 31.6 nM; in assay [15], 1.25 nM; in assay [16], 1.25 nM; in assay [17] it was 1.58 nM. Moreover, the “Ratio CC50/IC50” value in assay [2] is over 79433.

In the case of `Cc1cc(C)cc(Sc2c(Cn3cnnn3)c(C)[nH]c(=O)c2I)c1`, the IC50 worked out at 0.9 nM in assay [1]; 0.79 nM in [3]; 0.2 nM in [4]; 1.4 nM in [5]; 0.8 nM in assay [6]; 31.6 nM in assay [7]. For the same compound, the IC50 in assay [8] worked out at 0.31 nM; in assay [9], 7.9 nM; in assay [10] it was 1 nM; in assay [11], 39.8 nM; in assay [12], 6.8 nM; in assay [13], 1.25 nM. The IC50 in assay [14] was found to be 15.8 nM; in assay [15] it was 1.1 nM; in assay [16], 1.25 nM; in assay [17] it was 0.5 nM. Moreover, in assay [2], the “Ratio CC50/IC50” value is over 79433. In addition, the “Ratio IC50” value in assay [21] stood at 1000.

These data come from ChEMBL document CHEMBL1154778, “Synthesis and biological evaluation of C-5 methyl substituted 4-arylthio and 4-aryloxy-3-Iodopyridin-2(1H)-one type anti-HIV agents” (J Med Chem, 2009).
